Screens deposited in PubChem BioAssay by several laboratories.
TbMetRS inhib = T. brucei MetRS inhibitors, primary screen, biochemical, luminescence; methionyl-tRNA synthetase (Trypanosoma brucei brucei); purified T. brucei MetRS, ATP depletion, Kinase-Glo luminescence; 360,000 compounds, 0.4% hits; inhibition, % at 11.9 µM;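 active = inhibition above a per-plate cutoff of the control wells' mean inhibition plus 3 SD, cut at about 5.5% in these data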
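System: purified T. brucei MetRS enzyme / Detection: Kinase-Glo luciferase luminescence reporting remaining unconsumed ATP / Medium: HEPES buffer with MgCl2, KCl, DTT, spermine, BSA, pyrophosphatase / Replication: singlicate, one well per compound / Evaluation: percent inhibition relative to median high and low control wells / Schedule: 2 h aminoacylation at 25 °C after 15 min preincubation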
PREPL inh = PREPL enzyme inhibitors, primary screen, biochemical, fluorescence polarization; 320,000 compounds, 0.68% hits; recombinant PREPL, fluorescence polarization activity-based probe; inhibition, % at 5.96 µM; AID 2751, 2010; Prolyl endopeptidase-like (Homo sapiens), Q4J6C6; in the data active = inhibition above about 43%
MT1-MMP act inh = blockers of MT1-MMP proenzyme processing, primary screen, HT1080 RFP-PRO-GFP cells, GFP/RFP fluorescence; GFP/RFP ratio fluorescence, overnight; percent of plate control window, DMSO zero; GFP/RFP ratio change, % at 20 µM; 360,000 compounds, 0.061% hits; AID 651647, 2012;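 active = GFP/RFP ratio change of at least 30% with cell ATP level not reduced by more than half and red fluorescence within 50% of control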
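Assay system: HT1080 cells carrying an RFP-PRO-GFP reporter | Dosing: Single dose of 20 µM compound, 1% DMSO final | Incubation: Cells overnight before dosing, compound overnight, 37 °C, 5% CO2 | Evaluation: GFP/RFP fluorescence ratio | Control set: DMSO and RFP-L50D-GFP cell wells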
iPSC survival up = enhancers of single-cell hiPSC survival, primary screen, ATPlite luminescence; 100% = ROCK inhibitor wells, 0% = DMSO; survival enhancement, % at 20 µM; 360,000 compounds, 0.044% hits; in the data active = survival enhancement above about 18%;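 also: cells exposed to compounds for 16 hours before the ATP read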
E coli Lon inh = inhibitors of E. coli Lon protease, primary screen, biochemical, fluorescence polarization; P0A9M0; 360,000 compounds, 0.42% hits; purified E. coli Lon protease; AID 602123, 2011; inhibition, % at 7.94 µM; in the data active = inhibition above about 13%, passing the limit was not always enough
Target sequence (P0A9M0 whole entry, looked up): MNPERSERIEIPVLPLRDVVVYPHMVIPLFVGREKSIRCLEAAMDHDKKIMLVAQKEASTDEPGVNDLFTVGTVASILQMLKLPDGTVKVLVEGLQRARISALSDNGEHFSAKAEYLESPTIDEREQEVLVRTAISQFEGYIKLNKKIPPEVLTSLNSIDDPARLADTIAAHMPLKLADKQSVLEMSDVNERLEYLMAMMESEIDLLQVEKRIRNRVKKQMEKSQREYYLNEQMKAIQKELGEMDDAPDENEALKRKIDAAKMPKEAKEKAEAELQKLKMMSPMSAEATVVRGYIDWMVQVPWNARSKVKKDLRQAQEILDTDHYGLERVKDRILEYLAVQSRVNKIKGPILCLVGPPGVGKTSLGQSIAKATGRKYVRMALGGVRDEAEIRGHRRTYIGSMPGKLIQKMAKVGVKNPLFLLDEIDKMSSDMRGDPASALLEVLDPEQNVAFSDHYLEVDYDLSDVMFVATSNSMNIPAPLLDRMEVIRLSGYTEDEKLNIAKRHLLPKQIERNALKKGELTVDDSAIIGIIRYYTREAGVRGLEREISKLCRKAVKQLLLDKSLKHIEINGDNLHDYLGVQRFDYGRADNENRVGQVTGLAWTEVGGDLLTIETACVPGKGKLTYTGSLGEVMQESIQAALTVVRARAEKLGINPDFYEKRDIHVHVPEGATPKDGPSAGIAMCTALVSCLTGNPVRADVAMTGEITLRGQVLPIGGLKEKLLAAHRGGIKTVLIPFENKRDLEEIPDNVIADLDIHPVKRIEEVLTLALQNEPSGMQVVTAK
SKN-1 block = suppressors of acrylamide-induced Pgst-4::GFP reporter in worms, primary screen, SKN-1 inhibitor project, whole organism, uHTS, GFP/RFP fluorescence ratio, strain VP596; inhibition, % at 21.8 µM; AID 624304, 2012; 360,000 compounds, 0.49% hits; C. elegans VP596 Pgst-4::GFP/RFP ratio, 24 h;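 active = interference check ratio from 0.5 to 1.5 plus GFP to RFP signal ratio inhibition reaching or exceeding a fixed threshold, cut at about 30% in these data, passing the limit was not always enough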
E coli Lon conf = E. coli Lon protease inhibitor retest, confirmation, biochemical, fluorescence polarization; shares compounds with E coli Lon inh; purified E. coli Lon; inhibition, % at 7.94 µM; 1,400 compounds, 31% hits; in the data active = inhibition above about 16%
Hits are given with their value; n = inactive; x = not tested or not shown; + = active, no number. A selection: hits, their analogues and other compounds. The true share with any hit is near 1.8%.

SMILES	TbMetRS inhib	PREPL inh	MT1-MMP act inh	iPSC survival up	E coli Lon inh	SKN-1 block	E coli Lon conf
CC(OC(=O)Cn1cnc2c1c(=O)n(C)c(=O)n2C)C(=O)Nc1ccc(Cl)cc1 (centres undefined)	n	n	n	n	26.5	n	n
C/C(=N\Nc1ccc([N+](=O)[O-])cc1)c1ccc(C#N)cc1	n	n	n	n	n	n	x
O=[N+]([O-])c1ccc(N2CCN(Cc3ccccc3)CC2)c2c1no[n+]2[O-]	n	x	n	n	32.4	n	n
O=c1oc(CCO)cc2ccc(-c3ccc4[nH]ccc4c3)cc12	n	n	n	n	n	n	x
CC(=O)Nc1ccc(NC2=CC(=O)c3ccccc3C2=O)cc1	n	n	n	n	n	n	x
CS(=O)(=O)c1ccc(Cl)c(NC(=O)Cc2ccsc2)c1	n	n	n	n	n	n	x
CN(C)C(=O)c1cnc(Cc2c[nH]c3ccccc23)c(I)c1	n	x	n	n	n	n	x
Cc1ccc(NC(=O)COC(=O)c2ccc([N+](=O)[O-])o2)cc1S(=O)(=O)N1CCCCC1	n	n	n	n	n	n	x
CCS(=O)(=O)NCc1ccc2c(c1)cc(C)n2C	n	n	n	n	n	n	x
CC(=O)Nc1sc(N/N=C/c2ccccc2)nc1-c1ccc(C)cc1	n	n	n	n	n	n	x
C=CCn1c(CCC(O)COCCC)n[nH]c1=S (centres undefined)	n	n	n	n	n	n	x
O=c1[nH]c2ccccc2c2nc(-c3cccc(S(=O)(=O)N4CCCC4)c3)nn12	n	n	n	n	n	n	x
CCOC(=O)c1ccc2ncc(C(=O)OCC)c(NCCN(C)C)c2c1	n	n	n	n	22	n	n
Cc1ccccc1C(=O)N1CCN(c2ccc(N3CCOCC3)nn2)CC1	n	n	n	n	23	n	n
CCOc1c2ccccc2nn1CCO	n	n	n	n	29	n	n
CCC(=O)N1Cc2cc(C(=O)Nc3nccs3)nc(-c3cccc(-c4ccccc4OC)c3)c2[C@H]1CCO	n	x	n	n	n	n	x
CCCCn1c(NC(C)=O)c(C#N)c2nc3ccccc3nc21	n	n	n	n	23	n	n
COc1cccc2c1C(=O)c1c(O)c3c(c(O)c1C2=O)C[C@](O)(C(C)=O)C[C@H]3O[C@@H]1C[C@@H](N)[C@@H](O)[C@@H](C)O1	n	n	n	n	+	n	+
Cc1cc(Br)cn2c(Cc3ccsc3)c(-c3ccc(F)cc3)nc12	n	x	n	n	25	n	n
c1cc(CNc2ccc(N3CCOCC3)cc2)ccn1	n	n	n	n	n	n	x
O=C(O)CN1C(=O)c2ccc(C(=O)c3ccccc3)cc2C1=O	n	n	n	n	27	n	n
COc1ccc(/C=C/C(=O)OCC(=O)N2c3ccccc3CC2C)c(OC)c1 (centres undefined)	n	x	n	n	14	n	n
Oc1ccc(NC(=S)N=Nc2c(O)[nH]c3ccccc23)cc1	n	n	n	n	18	n	21
Cc1ccc(NC(=O)CSc2nnc(-c3ccncc3)n2C)cc1C	n	n	n	n	33	n	n
COC(=O)c1ccccc1NC(=O)N1CCc2ccc(NC(=O)c3ccccn3)cc2C1	n	n	n	n	n	n	x
SMILES	TbMetRS inhib	PREPL inh	MT1-MMP act inh	iPSC survival up	E coli Lon inh	SKN-1 block	E coli Lon conf
CC1(C)CC(=O)C(C=Nc2ccc(C(=O)c3ccccc3)cc2N=CC2=C(O)CC(C)(C)CC2=O)=C(O)C1	n	n	n	n	13.0	n	n
Cc1oc2ccc(O)cc2c1C(=O)c1ccc([N+](=O)[O-])cc1	n	n	n	n	n	n	x
O=S(=O)(NCCN1CCOCC1)c1ccc(Cl)c(Cl)c1	n	n	n	n	16	n	n
C/C(=N/NC(=O)CNC(=O)CCc1ccccc1)c1ccc(Cl)c(Cl)c1	n	n	n	n	n	n	x
CC(=O)c1ccc2c(c1)c(C#N)c1ccccc1[n+]2[O-]	n	x	n	n	96	n	88
Cn1cnnc1SCC(=O)Nc1ccc2ccccc2c1	n	n	n	n	14	n	n
CCOc1ccc2c(CC)cc(=O)oc2c1OCC	n	n	n	n	n	n	x
Cc1cc(C(=O)NCC(C)C)c2ccccc2n1	n	n	n	n	n	n	x
Cc1ccc(NC(=S)N=Nc2c(O)[nH]c3ccccc23)cc1	n	n	n	n	14	n	n
CCN1CCN(C(=O)NC2CCCCC2)CC1	n	n	n	n	45	n	n
COc1ccc(C(=S)N2CCCC2)cc1C	n	n	n	n	n	n	x
CCn1cc(CN2CCC(n3nccc3NC(=O)C3CCCC3)CC2)c(C)n1	n	n	n	n	n	n	x
O=C(CNC(=O)c1ccc(-c2ccccc2)cc1)Nc1ccc(S(=O)(=O)Nc2ncccn2)cc1	n	n	n	n	30	n	43
O=C(c1ccccc1Cl)N(Cc1ccc(Br)cc1)N1C(=O)CCC1=O	n	n	n	n	n	n	x
COc1ccc(NC(=O)CN(C)C(=O)c2c(C)nn(Cc3ccccc3)c2C)cc1	n	n	n	n	n	n	x
FC(F)(F)c1ccc(-c2nnc(-c3cccnc3)o2)cc1	n	n	n	n	n	n	x
O=C(COc1ccc(F)cc1Cl)NC1CCCCCC1	n	n	n	n	160	n	n
CN1CCN(c2ccccc2NC(=O)c2ccc3c(c2)OCCO3)CC1	n	n	n	n	16	n	n
CCOC(=O)C1=C(COC(=O)c2ccc3ccccc3c2O)NC(=O)NC1C (centres undefined)	n	n	n	n	49.2	n	n
CN(C)c1ccc2nc3c(=O)[nH]c(=O)nc-3n(CC(O)C(O)C(O)CO)c2c1 (centres undefined)	n	n	n	n	165	n	82
Cc1cc2cc(CNS(=O)(=O)c3ccccc3)ccc2n1C	n	n	n	n	31	n	20
CCOC(=O)C(=C1Nc2ccccc2N1)n1c(-c2ccco2)nc2ccccc21	n	x	n	n	41	n	20
Cc1ccc(-c2nnc(-c3cccnc3)o2)cc1	n	n	n	n	n	n	x
CC(=O)Nc1ccc2c(O)cc(S(=O)(=O)O)cc2c1	n	x	n	n	n	n	x
COc1ccc(NC(=O)c2cccc(-c3ccc(O)cc3)c2)cn1	n	n	n	n	74	n	35
